This series has as its system MS2 coat protein. Description: apparent Kd, MS2 coat protein; higher = weaker binding; RNA-MaP array; FMN 200 µM where present. A digest of the protocol: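 Two titrations, one without ligand and one with constant ligand, were run with SNAP-549-labelled MS2 coat protein from 0.7 or 1.5 nM, doubling to 3 µM. The targets were designs transcribed by stalled E. coli RNA polymerase on Illumina sequencing-chip clusters, in 100 mM Tris-HCl pH 7.5, 80 mM KCl, 4 mM MgCl2, BSA, DTT, yeast tRNA and Tween-20. The apparent Kd is the median of filtered per-cluster binding-curve fits, with green signal normalised to red-channel RNA signal and control-cluster median Fmax.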

[1] abbreviates: designed as: OFF switch for flavin mononucleotide, no ligand.
Setting [2] is: ligand present: flavin mononucleotide, designed as: OFF switch for flavin mononucleotide.
[3] abbreviates: designed as: ON switch for flavin mononucleotide, no ligand.
[4] abbreviates: ligand present: flavin mononucleotide, designed as: ON switch for flavin mononucleotide.

The term apparent Kd denotes the concentration giving half-maximal binding under the conditions of the assay. Take “UGAUGUCGCGAGGAUAUCCAAGAGGACUUUCUGGGAGAAGGUGCGACAUGAGGAUCACCCAUGUCAUAAGGAGU”: the “apparent Kd” value reads like this: under setting [1], 109 nM; under setting [2], 287 nM.

Take “AUUUAUUUUGUGAGGAUAUGCAGGAUCUAGCUCCAGUAGAAGGCACAUGAGGAUCACCCAUGUGGGUCCGAGAC”: the “apparent Kd” value was 22.9 nM under setting [1] and 111 nM under setting [2]. Turning to “CACGUCAGGAAACGGAGCGGCCAACAUGAGGAUCACCCAUGUGAGGAUAUGCCUACUAAAAGUAGGCAGAAGGCACAAUUGGCA”, the “apparent Kd” value reads like this: under setting [1], 36.7 nM; under setting [2], 94.9 nM. On to “AAUUCACAUGAGGAUCACCCAUGUCAGGAUAUGGUUUCACGGGUUUCGGUGCGUGAGGCCAGAAGGGACAGCUA”, for which the “apparent Kd” value under setting [1] was determined as 61 nM and the “apparent Kd” value under setting [2] was determined as 73.7 nM. In the same order, the values of “GGAAAACAUGAGGAUCACCCAUGUGAGGAUAUCGAUGUCCAAAGGAAAGUGCGGGACUCGAGAAGGCACUUGGA” are 45.4 nM and 39 nM.

Consider “UGUUGUAUUACAGGAUAUCUAGUAUUUUUGUUUAGAGAAGGGUAUUCACAUGAGGAUCACCCAUGUAUAUACGAGGAAGUUGUG”, for which the “apparent Kd” value was 57.2 nM under setting [3] and 63.7 nM under setting [4]. Consider “GGAUGACAAAGUCAUCCAAUUCGAACAUGAGGAUCACCCAUGUAGGAUAUGCUUCUCAAAGAGAAGCAGAAGGACAUGUGCCUU”, for which the “apparent Kd” value under setting [1] was 29.5 nM and the “apparent Kd” value under setting [2] was 215 nM. Taken in the same sequence, the figures for “AGCACGAAAGUGCAACGAUGUACGAGAAGGACAUGAGGAUCACCCAUGUAGGAGUAACUCCAAAUGUAGGAUAUCGUACAUCGA” were 568 nM and 79 nM.

In the case of “UCGGCGCGAGGAUAUACGUUUGCUUUUUUUUGUCUUUGUGUACAUGAGGAUCACCCAUGUAGAAGGCGCGCCGC”, the “apparent Kd” value by setting is: under setting [1], 21.3 nM; under setting [2], 36.7 nM. Taken in the same sequence, the figures for “CCACAGGUAGGAUAUGCUGGGUGGGAUAAAUAUUUCCUGAGACAUGAGGAUCACCCAUGUAGAAGGACCAAAAG” were 18.3 nM and 16.1 nM. For the sequence “AUUAAACAUGAGGAUCACCCAUGUCAACAAAGUCGAGGAUAUGGGCAAAUAAAAUAAGAACCAGAAGGCGAAUAAU”, the “apparent Kd” value by setting is: under setting [3], 259 nM; under setting [4], 38 nM.

As to “UUAAUAAGUGUGAGGAUAUGCUGGUCCUUGGAUCAGCAGAAGGCACAUGAGGAUCACCCAUGUACAAUAUAUUA”, the “apparent Kd” value under setting [1] was 33.6 nM and the “apparent Kd” value under setting [2] stood at 215 nM.

On to “ACCAUUUACUAAUUAUCUAUACAUGAGGAUCACCCAUGUUAAGAGGAUAUCAUCGUGAAACGCGAUGAGAAGGCUUAGCAUUCG”, for which the “apparent Kd” value by setting is: under setting [1], 55.2 nM; under setting [2], 172 nM. In the same order, the values of “AUGCUUCACACAGGAUAUACAUGAGGAUCACCCAUGUGUCCACAGUAGCUGACACGAGCUACGCGGUAGAAGGGUGUGAAGCAU” are 18.5 nM and 61.2 nM. With “CAAGAUGUCUGGUAAUUGCGUACACAGGAUAUGGAUUGUUACAUGAGGAUCACCCAUGUUUCCUUUCAGAAGGGUGUAUCAUGU”, the “apparent Kd” value reads like this: under setting [3], 208 nM; under setting [4], 20.5 nM.

For the sequence “AAAGUUGGUAGGCCCUCGGAACAUGAGGAUCACCCAUGUAAGGAGGAUAUGCCCGGUACCCGCUGGCAGAAGGCCUUAUAAGAC”, the “apparent Kd” value runs as follows: under setting [1], 6.74 nM; under setting [2], 42.5 nM.

“GCUCCUCGAGUUAGGAUAUGUCGGCUAUCUAAAUGAUAGAAGGGACAUGAGGAUCACCCAUGUCACGGGAUUGA”: the “apparent Kd” value turned out to be 56.7 nM under setting [1] and 58.7 nM under setting [2].

For the sequence “CGGCGGAAAGGAUAUGCAUUAAUAUCAAAAUGUGGGCCACGACAUGAGGAUCACCCAUGUAGAAGGUUCAGCCA”, the “apparent Kd” value is, setting by setting: under setting [1], 16.4 nM; under setting [2], 13.3 nM. As to “AGGUAACAUGAGGAUCACCCAUGUAAGGUGAACGUAGGAUAUCGAGGAGGUAGGGUAGGCCGAGAAGGACGAGGAG”, the “apparent Kd” value worked out at 293 nM under setting [3] and 179 nM under setting [4].

“GCAUGCAAGUAGAAGGGCAGAUAUUUUGAUACUGCAGGAUAUGCAGAAUCAUAUCCACAUGAUAACAUGAGGAUCACCCAUGUA”: the “apparent Kd” value was found to be 33.7 nM under setting [1] and 26.1 nM under setting [2]. Turning to “AUCAUCUUGUCAGGAUAUGCGUGUCGACGAAAGUAGACAAUCUUGAUAACAUGAGGAUCACCCAUGUAGAAGGGACGAGAUGAU”, the “apparent Kd” value runs as follows: under setting [1], 21.6 nM; under setting [2], 24.5 nM. In the same order, the values of “UUAUGUGUCGUAGGAUAUCAUUAGAUUUGUAAUUUAAUUGUAAUUUACAUAUGAGAAGGACGUAUACAUGAGGAUCACCCAUGU” are 25.5 nM and 35.9 nM. Consider “AGACUGAAGCAAGGAUAUUGUAAGGUUAUCGUACAAGAAGGUGCUGUUUAUGUCUCUUUACAUGAGGAUCACCCAUGUUUUUAA”, for which the “apparent Kd” value by setting is: under setting [3], 22.2 nM; under setting [4], 23.5 nM. For “AGUCGGCAUGAGAAGGGUUACAUGAGGAUCACCCAUGUGAUCAAAUCGUUAACAGGAUAUCAGGCGUCGGGCUUUGCCCGGAGG”, the “apparent Kd” value worked out at 16.4 nM under setting [1] and 106 nM under setting [2]. “UUACCUCAUGAGAAGGACAUGAGGAUCACCCAUGUAGGAUAUCAUGGGUCAGUGGAAUUGAAUCUUCGGAUUCAAUAACUCUAC”: the “apparent Kd” value was found to be 140 nM under setting [3] and 44 nM under setting [4]. In the case of “ACAGAGCCUGACAUGAGGAUCACCCAUGUUAGAUUGUUAUGUCAGGAUAUUGUCUAGCAACUAGACAAGAAGGGACGCUCUGUG”, the “apparent Kd” value reads like this: under setting [3], 71.2 nM; under setting [4], 8.88 nM. In the same order, the values of “AAUAAUUAUUAAGGAUAUGGGUUGAUAACAUGAGGAUCACCCAUGUUAAAUAAGCCGAGAGGCUACUAGAAGGAUAUAUAUAUU” are 1050 nM and 435 nM. For “UUCAGCUCGUGAGGAUAUACAUGUGCUGGAAACAGCACUAUUAAAUUCACAUGAGGAUCACCCAUGUAGAAGGCACGAGCUGAG”, the “apparent Kd” value under setting [1] turned out to be 15.4 nM and the “apparent Kd” value under setting [2] is 18.7 nM. “GCAUUUGAGCAGGAUAUAGCCUGAACAUAAUGGUUAGAAGGGCUCACAUGAGGAUCACCCAUGUGGUGUCCUAA”: the “apparent Kd” value is, setting by setting: under setting [1], 12.8 nM; under setting [2], 36 nM.

Take “CAGCGAUAGCUAAAGUAUCUAUCAGAGGAUAUUCAUGAAACAUGAGGAUCACCCAUGUGAAACUGGGAGAAGGCUGAUAGAUAG”: the “apparent Kd” value under setting [4] came to 5.92 nM. With “CUUUUGUGAGGAUAUCAGUAGUAAAUAUAUAAAAUUACUACUGAGAAGGCACAUGAGGAUCACCCAUGUUCCUC”, the “apparent Kd” value by setting is: under setting [1], 38.1 nM; under setting [2], 274 nM. Take “AUUAUACAUGAGGAUCACCCAUGUUUUGGUGGGUCAGGAUAUAAAUUGAAUGAGUUUUAGUUAGAAGGGACAUUUA”: the “apparent Kd” value by setting is: under setting [3], 56.5 nM; under setting [4], 42.9 nM.

On to “CUUUAGUGAGGAUAUUAGUAGUAAUACAAUAGUAUUACUACUGAGAAGGCACAUGAGGAUCACCCAUGUUCCUC”, for which the “apparent Kd” value is 27.8 nM under setting [1] and 292 nM under setting [2].

“CAGCGCUGUCGAGAGGAUAUGCGGUGAUGGACAUGAGGAUCACCCAUGUUAGCGACAGCAUCACGGCAGAAGGCUCUACCGCUGC”: the “apparent Kd” value worked out at 31.5 nM under setting [3] and 21.7 nM under setting [4].

For the sequence “UUGGACGUCGUAGGAUAUGUAGGAUAUUCCUACAUGAGGAUCACCCAUGUUGACAUGGAAGAAGGACAGUAGGACGAUGUCCAU”, the “apparent Kd” value reads like this: under setting [3], 251 nM; under setting [4], 8.02 nM. “UAUAUAUAGGCAGGAUAUACAUGUAUAUAUAAUAUAUUAUAUAUUAUUACAUGAGGAUCACCCAUGUAGAAGGGCCAUAUUAUA”: the “apparent Kd” value stood at 41.3 nM under setting [1] and 65.9 nM under setting [2]. As to “UUAAGUUCAGGAUAUGAUGUUUUAAACAUGAGGAUCACCCAUGUAGAUCCUGAAUUAACAUCAGAAGGGAAUAUUU”, the “apparent Kd” value is, setting by setting: under setting [1], 37.5 nM; under setting [2], 217 nM. As for “GUGCCGAACCUAGGAUAUCUUAUCGGGUUCCGCCGUGGCUUAGCGACAUGAGGAUCACCCAUGUAAGAGAAGGAGGUGGCGGAG”, the “apparent Kd” value reads like this: under setting [1], 128 nM; under setting [2], 135 nM. Take “UGGAAACAUGAGGAUCACCCAUGUAAAAGGUGGUCAGGAUAUGCGAAAAGAAAAAGAAAAGUAGAAGGGACAAGAA”: the “apparent Kd” value is, setting by setting: under setting [3], 459 nM; under setting [4], 1200 nM. Regarding “CAGCCCUGAGGAUAUCCAUCCUUGUACAUGAGGAUCACCCAUGUUUUCCUCUGGGCUUUCGGAGAAGGCAGGUAUC”, the “apparent Kd” value came out at 74.4 nM under setting [1] and 68.5 nM under setting [2].

Consider “CUUGUGUUAGGAUAUGCGCCCUGAAGUGGAAGGGCCAGAGAGCAGAAGGGACAUGAGGAUCACCCAUGUGUGAC”, for which the “apparent Kd” value runs as follows: under setting [1], 79.7 nM; under setting [2], 125 nM.

As for “CAAAAGCUAGGAUAUACGUCAAAGGGCCCGAUCGCUCUCGGACAUGAGGAUCACCCAUGUAGAAGGAGCGCACU”, the “apparent Kd” value is, setting by setting: under setting [1], 14.4 nM; under setting [2], 16.8 nM. “GUGCACAUUCGAGGAUAUCGGAGAGAGAUCGUUCGAGAAGGCGAUUCAUGAUGUAUUAUCCUGGACAUGAGGAUCACCCAUGUG”: the “apparent Kd” value turned out to be 105 nM under setting [3] and 89.3 nM under setting [4]. “UUUCUUGGGCAAGGAUAUCCUGUGCGGUUCUGGCUCGUGUCUGUCACAUGAGGAUCACCCAUGUGGGAGAAGGUGCCUGCGGUC”: the “apparent Kd” value was 6.13 nM under setting [1] and 6.1 nM under setting [2].

On to “AUGCUAGUGUGAGGAUAUUAGGCUACAUGAGGAUCACCCAUGUUGAUCAUGAGGAUCACCCAUGAUAAGAAGGUACAUUAGCAU”, for which the “apparent Kd” value runs as follows: under setting [1], 88.1 nM; under setting [2], 108 nM. Consider “GACUUGGCUACAUGAGGAUCACCCAUGUUUGACUGGAUCAAUUAGGAUAUAGUGAUAUGCAACAAUUAGAAGGGAUGUUUACGG”, for which the “apparent Kd” value by setting is: under setting [3], 56.6 nM; under setting [4], 45.2 nM. In the same order, the values of “GGGUGGCGUAGAGGAUAUAUGGUACAUGAGGAUCACCCAUGUGCAUAUGAUGUUCAUGUUUAUGUAUAGAAGGCUACGUCGCUA” are 40.6 nM and 42.8 nM. With “UGACUAGUAAUGUAUCGAAAGAUCACAUGAGGAUCACCCAUGUAGGAUAUGAGCAGAAAAUCUGCUCAGAAGGACAUGCUAGUC”, the “apparent Kd” value runs as follows: under setting [1], 5.9 nM; under setting [2], 7.36 nM.

Values taken from the EternaBench riboswitch data.
